# Data reported in ChEMBL document CHEMBL5058577, “EUbOPEN Chemogenomics Library 2 (Multiplex)” (2022).
# Tested on: U2OS
# Assay: Multiplex assay against U2OS
# Format: toxicity, cell-based
# Conditions: human
# Method in brief: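 Imaging took place on a CQ1 microscope at 37°C and 5% CO2 once compound had been added to live cells stained at seeding with Hoechst33342, BioTracker Green Microtubule Cytoskeleton Dye, MitoTracker Red and Annexin V Alexa Fluor 680. CellPathfinder machine-learning gating classed cells as Hoechst high-intensity objects or normal cells, classed normal cells as having healthy, pyknosed or fragmented nuclei, and classed pyknosed cells as mitotic or apoptotic. Tubulin, mitochondrial-mass and membrane-permeability phenotypes are per cents of the healthy-nucleus cells.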
# [1] = 12 h, 1 µM, compound concentration 1 uM, replicate 1
# [2] = 12 h, 1 µM, compound concentration 1 uM, replicate 2
# [3] = 12 h, 10 µM, compound concentration 10 uM, replicate 1
# [4] = 12 h, 10 µM, compound concentration 10 uM, replicate 2
# [5] = 24 h, 1 µM, compound concentration 1 uM, replicate 1
# [6] = 24 h, 1 µM, compound concentration 1 uM, replicate 2
# [7] = 24 h, 10 µM, compound concentration 10 uM, replicate 1
# [8] = 24 h, 10 µM, compound concentration 10 uM, replicate 2
# [9] = 48 h, 1 µM, compound concentration 1 uM, replicate 1
# [10] = 48 h, 1 µM, compound concentration 1 uM, replicate 2
# [11] = 48 h, 10 µM, compound concentration 10 uM, replicate 1
# [12] = 48 h, 10 µM, compound concentration 10 uM, replicate 2
smiles,measurement,setting,value
Cc1ccc(/C(=C\CN2CCCC2)c2ccccn2)cc1 [TRIPROLIDINE],Population Apoptotic (%),[1],85%
same,Population Fragmented Nuclei (%),[1],29%
same,Population Healthy Nuclei (%),[1],61%
same,Population Hoechst High Intensity Objects (%),[1],2%
same,Population Membrane Permeable-Phenotype (%),[1],4%
same,Population Mitochondria Different-Phenotype (%),[1],2%
same,Population Mitotic Cells (%),[1],15%
same,Population Normal (%),[1],97%
same,Population Pyknosed Nuclei (%),[1],8%
same,Population Tubulin-Different-Phenotype (%),[1],1%
same,Total Cell Count,[1],244
same,Population Fragmented Nuclei (%),[2],18%
same,Population Healthy Nuclei (%),[2],70%
same,Population Hoechst High Intensity Objects (%),[2],3%
same,Population Membrane Permeable-Phenotype (%),[2],6%
same,Population Mitochondria Different-Phenotype (%),[2],1%
same,Population Mitotic Cells (%),[2],14%
same,Population Normal (%),[2],96%
same,Population Pyknosed Nuclei (%),[2],11%
same,Population Tubulin-Different-Phenotype (%),[2],5%
same,Total Cell Count,[2],126
same,Population Apoptotic (%),[3],87%
same,Population Fragmented Nuclei (%),[3],25%
same,Population Healthy Nuclei (%),[3],64%
same,Population Hoechst High Intensity Objects (%),[3],3%
same,Population Membrane Permeable-Phenotype (%),[3],29%
same,Population Mitochondria Different-Phenotype (%),[3],23%
same,Population Mitotic Cells (%),[3],12%
same,Population Normal (%),[3],96%
same,Population Pyknosed Nuclei (%),[3],9%
same,Population Tubulin-Different-Phenotype (%),[3],24%
same,Total Cell Count,[3],264
same,Population Apoptotic (%),[4],75%
same,Population Fragmented Nuclei (%),[4],15%
same,Population Healthy Nuclei (%),[4],77%
same,Population Hoechst High Intensity Objects (%),[4],0%
same,Population Membrane Permeable-Phenotype (%),[4],14%
same,Population Mitochondria Different-Phenotype (%),[4],18%
same,Population Mitotic Cells (%),[4],25%
same,Population Normal (%),[4],99%
same,Population Pyknosed Nuclei (%),[4],7%
same,Population Tubulin-Different-Phenotype (%),[4],15%
same,Total Cell Count,[4],114
same,Population Apoptotic (%),[5],89%
same,Population Fragmented Nuclei (%),[5],23%
same,Population Healthy Nuclei (%),[5],66%
same,Population Hoechst High Intensity Objects (%),[5],1%
same,Population Membrane Permeable-Phenotype (%),[5],4%
same,Population Mitochondria Different-Phenotype (%),[5],3%
same,Population Mitotic Cells (%),[5],10%
same,Population Normal (%),[5],98%
same,Population Pyknosed Nuclei (%),[5],9%
same,Population Tubulin-Different-Phenotype (%),[5],2%
same,Total Cell Count,[5],297
same,Population Apoptotic (%),[6],81%
same,Population Fragmented Nuclei (%),[6],20%
same,Population Healthy Nuclei (%),[6],68%
same,Population Hoechst High Intensity Objects (%),[6],4%
same,Population Membrane Permeable-Phenotype (%),[6],9%
same,Population Mitochondria Different-Phenotype (%),[6],6%
same,Population Mitotic Cells (%),[6],18%
same,Population Normal (%),[6],96%
same,Population Pyknosed Nuclei (%),[6],11%
same,Population Tubulin-Different-Phenotype (%),[6],5%
same,Total Cell Count,[6],150
same,Population Apoptotic (%),[7],75%
same,Population Fragmented Nuclei (%),[7],27%
same,Population Healthy Nuclei (%),[7],62%
same,Population Hoechst High Intensity Objects (%),[7],2%
same,Population Membrane Permeable-Phenotype (%),[7],12%
same,Population Mitochondria Different-Phenotype (%),[7],15%
same,Population Mitotic Cells (%),[7],24%
same,Population Normal (%),[7],97%
same,Population Pyknosed Nuclei (%),[7],10%
same,Population Tubulin-Different-Phenotype (%),[7],8%
same,Total Cell Count,[7],320
same,Population Apoptotic (%),[8],78%
same,Population Fragmented Nuclei (%),[8],19%
same,Population Healthy Nuclei (%),[8],70%
same,Population Hoechst High Intensity Objects (%),[8],1%
same,Population Membrane Permeable-Phenotype (%),[8],11%
same,Population Mitochondria Different-Phenotype (%),[8],13%
same,Population Mitotic Cells (%),[8],21%
same,Population Normal (%),[8],98%
same,Population Pyknosed Nuclei (%),[8],9%
same,Population Tubulin-Different-Phenotype (%),[8],6%
same,Total Cell Count,[8],149
same,Population Apoptotic (%),[9],86%
same,Population Fragmented Nuclei (%),[9],17%
same,Population Healthy Nuclei (%),[9],73%
same,Population Hoechst High Intensity Objects (%),[9],2%
same,Population Membrane Permeable-Phenotype (%),[9],3%
same,Population Mitochondria Different-Phenotype (%),[9],3%
same,Population Mitotic Cells (%),[9],13%
same,Population Normal (%),[9],97%
same,Population Pyknosed Nuclei (%),[9],9%
same,Population Tubulin-Different-Phenotype (%),[9],3%
same,Total Cell Count,[9],398
same,Population Apoptotic (%),[10],76%
same,Population Healthy Nuclei (%),[10],75%
same,Population Hoechst High Intensity Objects (%),[10],3%
same,Population Membrane Permeable-Phenotype (%),[10],5%
same,Population Mitotic Cells (%),[10],23%
same,Population Normal (%),[10],96%
same,Population Pyknosed Nuclei (%),[10],6%
same,Population Tubulin-Different-Phenotype (%),[10],4%
same,Total Cell Count,[10],209
same,Population Apoptotic (%),[11],86%
same,Population Fragmented Nuclei (%),[11],24%
same,Population Healthy Nuclei (%),[11],65%
same,Population Hoechst High Intensity Objects (%),[11],2%
same,Population Membrane Permeable-Phenotype (%),[11],11%
same,Population Mitochondria Different-Phenotype (%),[11],8%
same,Population Mitotic Cells (%),[11],13%
same,Population Normal (%),[11],97%
same,Population Pyknosed Nuclei (%),[11],9%
same,Population Tubulin-Different-Phenotype (%),[11],7%
same,Total Cell Count,[11],453
same,Population Apoptotic (%),[12],89%
same,Population Fragmented Nuclei (%),[12],15%
same,Population Healthy Nuclei (%),[12],74%
same,Population Hoechst High Intensity Objects (%),[12],4%
same,Population Membrane Permeable-Phenotype (%),[12],9%
same,Population Mitotic Cells (%),[12],10%
same,Population Normal (%),[12],95%
same,Population Tubulin-Different-Phenotype (%),[12],6%
same,Total Cell Count,[12],203
